Data as given in article PMC11325413 (ACS Omega, 2024).

How the values were obtained:
A-549 = test: Cytotoxicity assay, lung cancer cell line; assay type: cell-based; conditions: Homo sapiens, A549, read-out: cytotoxic activity IC50 ± SEM, A-549
Summary of the method: (§1)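 Cytotoxicity of test compound was measured by MTT assay in a panel of four human cancer cell lines, with IC50 derived from the viability read-out.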

MCF-7 = test: Cytotoxicity assay, breast cancer cell line; assay type: cell-based; conditions: Homo sapiens, MCF7, read-out: cytotoxic activity IC50 ± SEM, MCF-7
Summary of the method: as §1

Panc-1 = test: Cytotoxicity assay, pancreatic cancer cell line; assay type: cell-based; conditions: Homo sapiens, PANC-1, read-out: cytotoxic activity IC50 ± SEM, Panc-1
Summary of the method: as §1

HT-29 = test: Cytotoxicity assay, colon cancer cell line; assay type: cell-based; conditions: Homo sapiens, HT-29, read-out: cytotoxic activity IC50 ± SEM, HT-29
Summary of the method: as §1

MCF-10A cells = test: Cell viability assay; assay type: cell-based, human; conditions: 50 μM doses
Summary of the method: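 Normal human mammary gland epithelial MCF-10A cells were incubated with test compound for 4 days, and viability was read by MTT assay.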

[1] = tested on: four human cancer cell lines (A-549, MCF-7, Panc-1, HT-29); test: Cytotoxicity assay, average over the four cancer cell lines; assay type: cell-based; conditions: read-out: cytotoxic activity average IC50 (GI50)
EGFR = EGFR (Homo sapiens, UniProt P00533); test: EGFR-TK inhibitory assay; assay type: biochemical
VEGFR-2 = VEGFR-2 (Homo sapiens, UniProt P35968); test: VEGFR-2 inhibitory kinase assay; assay type: biochemical
p53 = test: Apoptosis marker immunoassay in A-549: p53; assay type: cell-based, human; conditions: A-549 cells
Summary of the method: (§2)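 Sandwich immunoassay quantifying pro-apoptotic (p53, BAX, caspase 3, caspase 6) and antiapoptotic (BCL-2, CK-18) proteins in human lung A-549 cells treated with test compound. Levels are expressed as fold change relative to untreated control cells, as mean ± SD of three independent experiments.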

BAX = test: Apoptosis marker immunoassay in A-549: BAX; assay type: cell-based, human; conditions: A-549 cells
Summary of the method: as §2

caspase 3 = test: Apoptosis marker immunoassay in A-549: caspase 3; assay type: cell-based, human; conditions: A-549 cells
Summary of the method: as §2

caspase 6 = test: Apoptosis marker immunoassay in A-549: caspase 6; assay type: cell-based, human; conditions: A-549 cells
Summary of the method: as §2

CK-18 = test: Apoptosis marker immunoassay in A-549: CK-18; assay type: cell-based, human; conditions: A-549 cells
Summary of the method: as §2

Sequence of VEGFR-2 (P35968 20-1356): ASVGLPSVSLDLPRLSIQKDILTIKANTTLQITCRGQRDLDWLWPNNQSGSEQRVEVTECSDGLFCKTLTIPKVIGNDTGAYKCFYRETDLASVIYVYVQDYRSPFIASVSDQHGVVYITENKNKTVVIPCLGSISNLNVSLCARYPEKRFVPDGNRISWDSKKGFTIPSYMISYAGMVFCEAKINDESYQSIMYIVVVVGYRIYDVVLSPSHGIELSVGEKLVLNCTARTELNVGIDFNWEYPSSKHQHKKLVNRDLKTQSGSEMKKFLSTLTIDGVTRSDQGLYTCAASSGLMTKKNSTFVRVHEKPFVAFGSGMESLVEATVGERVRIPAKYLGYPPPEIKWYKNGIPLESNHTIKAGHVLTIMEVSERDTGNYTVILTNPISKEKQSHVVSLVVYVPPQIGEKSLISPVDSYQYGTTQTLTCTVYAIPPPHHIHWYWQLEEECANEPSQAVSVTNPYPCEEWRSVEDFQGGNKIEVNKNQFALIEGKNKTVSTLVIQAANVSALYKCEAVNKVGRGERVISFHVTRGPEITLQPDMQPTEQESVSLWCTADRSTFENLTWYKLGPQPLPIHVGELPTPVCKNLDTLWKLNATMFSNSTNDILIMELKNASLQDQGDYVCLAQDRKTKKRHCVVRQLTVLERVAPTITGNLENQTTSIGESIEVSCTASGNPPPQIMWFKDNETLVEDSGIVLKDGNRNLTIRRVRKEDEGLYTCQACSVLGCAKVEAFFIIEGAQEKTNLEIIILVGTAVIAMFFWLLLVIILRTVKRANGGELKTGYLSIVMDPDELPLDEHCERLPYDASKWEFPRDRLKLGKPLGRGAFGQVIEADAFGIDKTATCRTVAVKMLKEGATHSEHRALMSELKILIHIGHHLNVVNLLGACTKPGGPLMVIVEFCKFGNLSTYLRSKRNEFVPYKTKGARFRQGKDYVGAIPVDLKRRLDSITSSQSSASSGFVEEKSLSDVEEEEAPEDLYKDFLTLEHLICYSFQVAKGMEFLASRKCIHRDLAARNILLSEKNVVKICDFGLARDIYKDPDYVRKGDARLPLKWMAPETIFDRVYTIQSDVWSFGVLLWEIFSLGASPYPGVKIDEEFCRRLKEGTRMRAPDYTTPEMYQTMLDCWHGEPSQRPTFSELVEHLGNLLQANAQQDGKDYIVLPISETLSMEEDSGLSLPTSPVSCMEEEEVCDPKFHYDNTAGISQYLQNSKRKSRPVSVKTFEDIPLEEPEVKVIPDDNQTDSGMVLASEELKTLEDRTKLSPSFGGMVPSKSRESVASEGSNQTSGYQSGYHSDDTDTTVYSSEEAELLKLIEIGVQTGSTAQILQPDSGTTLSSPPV
Sequence of EGFR (P00533 669-1210): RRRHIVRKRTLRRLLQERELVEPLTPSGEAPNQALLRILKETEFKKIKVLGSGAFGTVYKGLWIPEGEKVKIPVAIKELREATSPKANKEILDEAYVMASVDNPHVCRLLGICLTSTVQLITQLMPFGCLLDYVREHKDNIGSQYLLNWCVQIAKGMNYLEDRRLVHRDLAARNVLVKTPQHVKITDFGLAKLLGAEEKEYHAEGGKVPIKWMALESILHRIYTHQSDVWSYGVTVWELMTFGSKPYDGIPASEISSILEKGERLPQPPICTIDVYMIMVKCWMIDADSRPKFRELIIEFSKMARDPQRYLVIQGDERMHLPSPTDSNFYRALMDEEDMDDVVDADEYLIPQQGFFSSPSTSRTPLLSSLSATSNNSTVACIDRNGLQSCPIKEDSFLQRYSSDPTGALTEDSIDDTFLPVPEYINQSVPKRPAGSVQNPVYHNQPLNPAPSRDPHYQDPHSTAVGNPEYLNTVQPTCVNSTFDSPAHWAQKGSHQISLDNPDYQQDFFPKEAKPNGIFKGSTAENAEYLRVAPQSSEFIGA

Structure (SMILES)	IC50 (A-549) [nM]	IC50 (MCF-7) [nM]	IC50 (Panc-1) [nM]	IC50 (HT-29) [nM]	effect on nontumor cells MCF-10A (MCF-10A cells)	IC50 [1] [nM]	IC50 (EGFR) [nM]	IC50 (VEGFR-2) [nM]	p53 elevation compared to control untreated cells (p53) [fold]	BAX elevation compared to control untreated cells (BAX) [fold]	caspase 3 elevation compared to control untreated cells (caspase 3) [fold]	caspase 6 elevation compared to control untreated cells (caspase 6) [fold]	CK 18 protein expression level compared to control untreated cells (CK-18) [folds]
C#Cc1cccc(Nc2ncnc3cc(OCCOC)c(OCCOC)cc23)c1 [erlotinib, reference compound]	30 ± 3	40 ± 3	30 ± 3	30 ± 3									
COc1cc(C2NC(=O)NC(C)=C2C(=O)OC(C)C)ccc1OCc1ccccc1 (stereo not shown) [Compound 15, Isopropyl 4-[4-(Benzyloxy)-3-methoxyphenyl]-6-methyl-2-oxo-1,2,3,4-tetrahydropyrimidine-5-carboxylate]	33 ± 3	36 ± 3	34 ± 3	36 ± 3	no effect	35	84 ± 5	3.5 ± 0.03	5.90	14.50	8.70	9.80	0.60
COc1ccc(C2NC(=O)NC(C)=C2C(=O)OC(C)C)cc1OC (stereo not shown) [Compound 10, Isopropyl 4-(3,4-Dimethoxyphenyl)-6-methyl-2-oxo-1,2,3,4-tetrahydropyrimidine-5-carboxylate]	52 ± 5	55 ± 5	52 ± 5	54 ± 5		53							
CC1=C(C(=O)OC(C)C)C(c2ccc(O)cc2)NC(=O)N1 (stereo not shown) [Compound 13, Isopropyl 4-(4-Hydroxyphenyl)-6-methyl-2-oxo-1,2,3,4-tetrahydropyrimidine-5-carboxylate]	62 ± 6	64 ± 6	61 ± 6	64 ± 6		62							
CC1=C(C(=O)OC(C)C)C(c2ccc(O)cc2)NC(=S)N1 (stereo not shown) [Compound 8, Isopropyl 4-(4-Hydroxyphenyl)-6-methyl-2-thioxo-1,2,3,4-tetrahydropyrimidine-5-carboxylate]	64 ± 6	68 ± 6	67 ± 6	68 ± 6		67							
COc1cc(C2NC(=S)NC(C)=C2C(=O)OC(C)C)ccc1O (stereo not shown) [Compound 4, Isopropyl 4-(4-Hydroxy-3-methoxyphenyl)-6-methyl-2-thioxo-1,2,3,4-tetrahydropyrimidine-5-carboxylate]	47 ± 4	50 ± 5	48 ± 4	49 ± 4		49							
COc1cc(C2NC(=O)NC(C)=C2C(=O)OC(C)C)ccc1O (stereo not shown) [Compound 9, Isopropyl 4-(4-Hydroxy-3-methoxyphenyl)-6-methyl-2-oxo-1,2,3,4-tetrahydropyrimidine-5-carboxylate]	74 ± 7	79 ± 7	75 ± 7	77 ± 7		76							
COc1cc(C2NC(=O)NC(C)=C2C(=O)OC(C)C)cc(OC)c1OC (stereo not shown) [Compound 11, Isopropyl 6-Methyl-2-oxo-4-(3,4,5-trimethoxyphenyl)-1,2,3,4-tetrahydropyrimidine-5-carboxylate]	56 ± 5	58 ± 5	56 ± 5	59 ± 5		57							
COc1cc(C2NC(=S)NC(C)=C2C(=O)OC(C)C)cc(OC)c1OC (stereo not shown) [Compound 6, Isopropyl 6-Methyl-2-thioxo-4-(3,4,5-trimethoxyphenyl)-1,2,3,4-tetrahydropyrimidine-5-carboxylate]	42 ± 4	46 ± 4	44 ± 4	47 ± 4		45	98 ± 6	5.3 ± 0.05					
COc1ccc(C2NC(=O)NC(C)=C2C(=O)OC(C)C)cc1O (stereo not shown) [Compound 14, Isopropyl 4-(3-Hydroxy-4-methoxyphenyl)-6-methyl-2-oxo-1,2,3,4-tetrahydropyrimidine-5-carboxylate]	40 ± 4	44 ± 4	42 ± 4	43 ± 4		41	92 ± 5	4.7 ± 0.04	3.10	11.50	7.40	8.50	0.40
CC1=C(C(=O)OC(C)C)C(c2cccc(O)c2)NC(=S)N1 (stereo not shown) [Compound 7, Isopropyl 4-(3-Hydroxyphenyl)-6-methyl-2-thioxo-1,2,3,4-tetrahydropyrimidine-5-carboxylate]	70 ± 7	74 ± 7	72 ± 7	73 ± 7		71							
COc1ccc(C2NC(=S)NC(C)=C2C(=O)OC(C)C)cc1OC (stereo not shown) [Compound 5, Isopropyl 4-(3,4-Dimethoxyphenyl)-6-methyl-2-thioxo-1,2,3,4-tetrahydropyrimidine-5-carboxylate]	67 ± 6	71 ± 6	68 ± 6	70 ± 6		68							
CC1=C(C(=O)OC(C)C)C(c2cccc(O)c2)NC(=O)N1 (stereo not shown) [Compound 12, Isopropyl 4-(3-Hydroxyphenyl)-6-methyl-2-oxo-1,2,3,4-tetrahydropyrimidine-5-carboxylate]	36 ± 3	38 ± 3	36 ± 3	38 ± 3	no effect	37	87 ± 5	4.2 ± 0.04	4.75	13.95	8.20	9.65	
